Data taken from the RNAGym collection of RNA variant scans (doi:10.1126/science.aae0568).
This sample holds only a part of the variants without activity.

B1: tRNA (parent)
chain: GUUCCGUUGGCGUAAUGGUAACGCGUCUCCCUCCUAAGGAGAAGACUGCGGGUUCGAGUCCCGUACGGAACG

Variants of: B1
Assay: yeast fitness relative to wild type (ratio to wild type); higher = fitter; tRNA-Arg(CCU), competitive growth, 37 C, YPD
Summary of the method: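 Start and end populations of a pooled competition were compared by 100-nucleotide paired-end sequencing of gene amplicons. The Saccharomyces cerevisiae strains carried tRNA-Arg(CCU) gene variants at the native genomic locus, synthesised with a 3% per-site mutation rate at 69 sites, and competed in YPD at 37°C for 24 hours in six parallel replicates. Darwinian fitness relative to wild type was based on the change in genotype frequencies. Genotypes required ≥ 100 starting reads, and estimates < 0.5 were set to 0.5.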

Variant	yeast fitness
C5G A15U G56A A70G	≤ 0.5
C5G A43C G52C	≤ 0.5
C5G C31G	0.824
C5G C31A	0.79
C5G C11G A15C A45U C49U	≤ 0.5
C5G C22G C55A A65U	0.63
C5G A20C G48A	≤ 0.5
C5G G10A C22U A37C G56A	≤ 0.5
C5G C11G C27G G48A	0.524
C5G C27U C49A U54C C60G	≤ 0.5
C5G A21G C31G A36C A57G C62U	0.586
C5G C24G C30G C31U U35A A36U G44A G63C	0.966
C5G C34G C46U C49U	≤ 0.5
C5G C30A	0.736
C5G A20G C46U	0.638
C5G C30U U47A G51A A57G	≤ 0.5
C5G A20C C27G G67U	≤ 0.5
C5G A21G U32C U47A G68A	≤ 0.5
C5G A14C G38C G39A A43C C60G A65C	≤ 0.5
C5G C11A U19C A20C C33A C61G	0.676
C5G C29A G52A	0.695
C5G C22G C62A	0.509
C5G C24G G50A C60U A69U	≤ 0.5
C5G A21U	0.731

Variant	yeast fitness
C5G A20G A40G G44A C46G	0.517
C5G A20U A65G	0.65
C5G A40C C49U	≤ 0.5
C5G A14C G23C G38A G58C G63A A70G	≤ 0.5
C5G A20U C62G	≤ 0.5
C5G A21G C49A U54C A65G	≤ 0.5
C5G A42G U64G	0.637
C5G A42G U64C	0.72
C5G C30U G50C	≤ 0.5
C5G G6C G48A	1.06
C5G C31U G52A	0.612
C5G A37G C46G	0.598
C5G C22G G39C A57U	0.723
C5G A14U C30A C62A	≤ 0.5
C5G C22U C62A A65C	≤ 0.5
C5G C29U C66U	0.57
C5G G10A C33U A65C G68C	0.55
C5G C31A A37C G48A G58C G68C	≤ 0.5
C5G A43C G48A U59G	≤ 0.5
C5G G10C U13G A37C G56A A65U	0.64
C5G C55U	0.791
C5G A15U G50A A69U	≤ 0.5
C5G A14U C33G A43U U54C	≤ 0.5
C5G G6C G38C G58U	0.551

Variant	yeast fitness
C5G C34A C49U	≤ 0.5
C5G G6C C34U G38C	0.749
C5G A21G A45U A69U	0.634
C5G G6A C30G	≤ 0.5
C5G C31A A45U	0.584
C5G G10C C29A	≤ 0.5
C5G C30U C31G C46U	≤ 0.5
C5G C11G	0.614
C5G C11U	0.886
C5G C61G A69G	≤ 0.5
C5G C49G	0.84
C5G C49A	0.624
C5G A45C C60U A69U	0.52
C5G G12A	0.932
C5G G12A C22A U26C C33G U64A G67C	≤ 0.5
C5G G10A A37C G56A	0.567
C5G C11A C46G	0.639
C5G G9C A40U C66G	≤ 0.5
C5G C61U U64G	0.87
C5G A20G A36G C66A	≤ 0.5
C5G A45G	0.984
C5G A45U	1.01
C5G C22G A36C	≤ 0.5
C5G G10A	0.804

Variant	yeast fitness
C5G A20U A37G U64A	0.577
C5G G9C U47C A65U	≤ 0.5
C5G C11G A40G C60G	0.588
C5G A21U G23A C29A A37U A57G C61U	0.541
C5G A20G A36C A42G	≤ 0.5
C5G C46U U53A	0.529
C5G A65G A69U	0.71
C5G A21G U32C A65U G68A	0.507
C5G A15G U54A C55G	≤ 0.5
C5G G6A C29U C33G G38A U59G	0.562
C5G A42U G68A	0.582
C5G C11G U35C	0.643
C5G C31U A36C G38A	0.557
C5G C11G A20C C33U C34U	≤ 0.5
C5G A21G U26C C49A U54C A65G	≤ 0.5
C5G A15U C49U A57U C61A	0.663
C5G A15U C46U A70G	≤ 0.5
C5G G9C G58C	≤ 0.5
C5G C33G A40U	≤ 0.5
C5G C49A G63A	≤ 0.5
C5G C46U A57C	0.552
C5G A15U C30A C31A C66G	≤ 0.5
C5G A14U G25A C33A C61U	≤ 0.5
C5G A45U C62U	0.725

Variant	yeast fitness
C5G C29U A37G A65G	≤ 0.5
C5G G9A C27G	0.544
C5G C27G C29U A45G C49A C66U	≤ 0.5
C5G C11A A14G G25C C29G C60G	≤ 0.5
C5G C11A A14G G25C C29G C60A	≤ 0.5
C5G C34G C62U	0.531
C5G G10C G52A U54A C60G	0.629
C5G A15C G18C C49U U64A A69U	≤ 0.5
C5G A65U	0.796
C5G A42C A57C G68U	≤ 0.5
C5G C62G U64A	≤ 0.5
C5G C22A U26C C33G	0.564
C5G A14G A36U G67A	≤ 0.5
C5G C27U G41C A57C	0.565
C5G C33A U64A	≤ 0.5
C5G C27A C49A	≤ 0.5
C5G A15U C61U	≤ 0.5
C5G C62U	0.79
C5G C62A	0.697
C5G A14C G23C C33U G38A G58C A70G	≤ 0.5
C5G A14U G68C	≤ 0.5
C5G A15G C24G C60A	≤ 0.5
C5G A45U G68C	≤ 0.5
C5G G9C A43G A69G	≤ 0.5

Variant	yeast fitness
C5G C30G C33G A37U C61G	≤ 0.5
C5G C11A A14G G25C C29G C66U	≤ 0.5
C5G C24U C66A	≤ 0.5
C5G G6C C49A	≤ 0.5
C5G G6A C29U C31G C33G G38A U59G	≤ 0.5
C5G A14C U28A C31A A45U C49A C66U	≤ 0.5
C5G A14U G18A A21U A42G	0.646
C5G C31A C66G	≤ 0.5
C5G C22A G25A A37U	0.596
C5G C62G A65U	≤ 0.5
C5G G9C U13C A21G	≤ 0.5
C5G G9C A20U A21G C24G C27G	0.577
C5G C30U A36U G51C	≤ 0.5
C5G C11G A21C G67C	≤ 0.5
C5G C29G C46G	≤ 0.5
C5G A14C G25A U32C G41C G50A C61G	≤ 0.5
C5G C30U U32A C49G	≤ 0.5
C5G A14U C24G A70U	≤ 0.5
C5G C29A C31A	0.714
C5G A15G C61U	0.539
C5G C66A A69U	0.574
C5G C11G A42G G68A	≤ 0.5
C5G C22U U28G	≤ 0.5
C5G C33G A40U A65C	≤ 0.5

Variant	yeast fitness
C5G A21G G41A G67A	≤ 0.5
C5G C11G A14U A15U C61U G68C	≤ 0.5
C5G C24G C49U G58A G63A	≤ 0.5
C5G C11A A15G G18A C30G	0.587
C5G A20C C24U	≤ 0.5
C5G A40G	0.755
C5G A40U	0.876
C5G C22G A45G A65U	≤ 0.5
C5G C24U A45G	0.799
C5G C27G C33U G56A U64C A69U	≤ 0.5
C5G C31U A37G	0.592
C5G A14U A37U A45C C62U	≤ 0.5
C5G C30G G67A A70U	≤ 0.5
C5G C11G A42C C49U	≤ 0.5
C5G A21C U32C G39A A57U U59C	≤ 0.5
C5G A20G C55G	0.538
C5G C29G U32A A37U	≤ 0.5
C5G C29U C31G G44C	0.556
C5G C61U A69C	≤ 0.5
C5G C61U A69U	0.775
C5G C34A A36U G51C G56A	0.797
C5G C11A U19C A20C C33A C61G C66U A69U	≤ 0.5
C5G C34A G39C G52A G58A	0.532
